PTEN del growth: growth suppression of PTEN-null HCT116, primary screen, cell-based, CellTiter-Glo; 140,000 tested, 1.2% active; AID 827, 2007; viability, % at 10 µM; HCT116 PTEN-null viability, 60 h; active compounds read low;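 active = viability at or below a set limit, 4 SD under the median of all tested compounds, cut at about 3.7% in these data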;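 also: PTEN knockout HCT116 line with beta catenin targeted HCT116 as companion control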
HCT116 bCat-KO: primary screen for growth suppressors in beta-catenin knockout HCT116 cells (colon tumor, human); 140,000 tested, 1.5% active; HCT116 beta-catenin knockout viability, CellTiter-Glo, 60 h; active compounds read low; viability, % at 10 µM; AID 818, 2007;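 active = viability at or under a set limit, the compound median less 4 SD, cut at about 6% in these data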;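 also: 0% = Hyamine 1622 control at 20 µM and 100% = untreated cell control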
Lung fibro prol: antiproliferative effect on LL 47 fibroblasts – human, LL 47 cells, CellTiter-Glo luminescence, primary screen. viability, % at 10 µM. 85,000 tested, 1.1% active. LL 47 human lung fibroblast viability, ATP luminescence; active compounds read low;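 active = viability at or below 50% in the single dose screen; inactive = viability above 50%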;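 also: compound exposure lasted 72 h before the ATP readout; 100% = median luminescence of untreated cell-only wells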
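Material: human LL 47 lung fibroblast cells; quantity: 1,150 cells/well; medium: IMEM plus 15% FBS; doses: 0.1% DMSO in all compound wells; timing: overnight attachment after seeding, then 72 h compound exposure at 37 °C; detection: CellTiter-Glo luminescence; measure: % viability of median cell-only signal; controls: cell-only wells, no compound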
HUVEC inhibit: inhibitors of HUVEC proliferation, primary screen, cell-based, 384-well | CellTiter-Glo luminescence, 72 h; active compounds read low | viability, % at 10 µM (by protocol) | 86,000 tested, 1.1% active;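 active = viability at or below 30%; inactive = viability above 30%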;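 also: 100% = median luminescence of DMSO-only cell control wells on each plate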
H69AR growth 86K: proliferation blockers of H69AR lung cancer cells, primary screen, cell-based, human, 86K library. H69AR lung tumor viability, ATP luminescence, 72 h; active compounds read low. viability, % at 10 µM. 85,000 tested, 6% active. AID 598, 2007;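 active = viability at or below 40%; inactive = viability above 40%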;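 also: multidrug resistant small cell line overexpressing MRP-1 efflux transporter; 100% = mean luminescence of untreated control wells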
The depositor's hits bear a star; / = no result shown. This is one part of a sample in which hits are shown more often than they occur.

SMILES | PTEN del growth | HCT116 bCat-KO | Lung fibro prol | HUVEC inhibit | H69AR growth 86K
COc1ccc(NC(=O)/C=C/c2cc(Br)ccc2OC)cc1 | 70 | 72 | / | / | /
CC(=O)Nc1ccc(S(=O)(=O)Nc2c(C)nn(-c3ccccc3)c2C)cc1 | 74 | 80 | 88 | 91 | 49
CCN(CC)c1ccc(NC(=O)c2cccc(C)c2OC)c(C)c1 | 76 | 76 | 90 | 106 | 83
COc1cc(C)c(NC(=S)Nc2cccc(Cl)c2C)cc1OC | 83 | 91 | / | / | /
CCCN(CCC)C1=N/C(=C\c2ccco2)C(=O)N1c1ccccc1 | 83 | 82 | / | / | /
Cc1ccc(NC(=O)Cn2nnc(-c3ccccc3NC(=O)c3cccs3)n2)cc1 | 3.4* | 4.0* | 46* | 19* | 6.8*
Cc1cnc(NC(=O)c2c(O)c3cccc4c3n(c2=O)CCC4)s1 | 84 | 80 | 97 | 89 | 5.7*
Cc1ccc(C2c3c(oc4ccccc4c3=O)C(=O)N2CCCN2CCOCC2)o1 (stereo not drawn) | 99 | 92 | 99 | 105 | 95
O=C1NC(=O)C2(COC(c3cccnc3)OC2)S1 (stereo not drawn) | 94 | 97 | / | / | /
Cc1nn(-c2ccc(F)cc2)c(Cl)c1/C=C/C(=O)OCC(=O)Nc1c(F)c(F)c(F)c(F)c1F | 97 | 93 | / | / | /
O=Cc1cn(CC(=O)N2CCOCC2)c2ccccc12 | 98 | 99 | 96 | 92 | 96
COc1ccc(Nc2oc(COc3ccccc3F)nc2C#N)cc1 | 55 | 57 | 93 | 87 | 5.4*
Cc1ccc(NC(=O)CSc2nnc(-c3cccnc3)n2-c2ccc(C)cc2)cc1 | 89 | 91 | 98 | 79 | 27*
CCOC(=O)C1=C(N)n2c(s/c(=C\c3cccnc3)c2=O)=C(C(=O)OCC)C1c1cccnc1 (stereo not drawn) | / | / | 96 | 92 | 54
CCCOc1c(OC)cccc1C1CC(=O)Nc2cc3c(cc21)OCO3 (stereo not drawn) | 24 | 31 | 82 | 67 | 17*
C=CCNc1cc(C(F)(F)F)nc(-c2ccccn2)n1 | 96 | 94 | / | / | /
Cc1coc2c(C)c3oc(=O)c4c(c3cc12)CCCC4 | / | / | 94 | 86 | 21*
N=c1n(CC(=O)c2ccc([N+](=O)[O-])cc2)c2ccccc2n1Cc1ccccc1 | 1.8* | 1.7* | / | / | /
CCCCNC(=S)Nc1cc([N+](=O)[O-])ccc1C | 87 | 85 | / | / | /
Cc1ccc(C(=O)N2CCN3C(=O)c4ccccc4C23c2ccc(Cl)cc2)cc1 (stereo not drawn) | 8 | 13 | 61 | 66 | 33*
CC(=O)Nc1nn(C)c2nc3cc(C)ccc3cc12 | 98 | 95 | 100 | 86 | 84
Cc1ccc(N(C(=O)CCl)C(C(=O)NC2CCCCC2)c2cccnc2)cc1C (stereo not drawn) | 4 | 7 | / | / | /
Cc1ccc(C2(C)NC(=O)N(CC(=O)c3ccc(Cl)s3)C2=O)cc1 (stereo not drawn) | 84 | 88 | / | / | /
Nc1ccc(-c2nc3c(Cl)c(N)ccc3[nH]2)cc1 | 84 | 88 | 98 | 85 | 21*
Nc1ccc2nc(-c3ccc(N)c(Cl)c3)[nH]c2c1 | 65 | 66 | 105 | 86 | 50
SMILES | PTEN del growth | HCT116 bCat-KO | Lung fibro prol | HUVEC inhibit | H69AR growth 86K
CC1CCCC(NC(=S)Nc2ccc(SC(F)F)cc2)C1C (stereo not drawn) | 5 | 8 | 34* | 47 | 9.1*
Cc1nn(-c2ccccc2)c(OC(=O)c2cccs2)c1S(=O)(=O)c1ccc([N+](=O)[O-])cc1 | 97 | 96 | 100 | 88 | 7.9*
Cn1c(-c2sc3cc(C(F)(F)F)cnc3c2-c2cccnc2)n[nH]c1=S | 89 | 86 | 100 | 105 | 32*
CCOc1ccc(/C=C/[N+](=O)[O-])c2ccccc12 | 1.8* | 2.0* | / | / | /
CCOc1ccc(N(CC(=O)Nc2cccc(F)c2)S(=O)(=O)c2c(C)noc2C)cc1 | 66 | 64 | 75 | 86 | 30*
O=C(CSc1nnc(CNC(=O)c2cccs2)o1)NC1CCCCC1 | 108 | 102 | 95 | 91 | 98
COc1ccc(-c2cc(C(F)(F)F)nc(N3CCOCC3)n2)cc1 | 89 | 89 | 87 | 88 | 81
Cc1cccc(C)c1NC(=O)c1ccc([N+](=O)[O-])s1 | 28 | 29 | / | / | /
Cc1ccc(/C=C/C2=Cc3c(sc(NC(=O)CSc4n[nH]c(N)n4)c3C#N)C(C)(C)C2)o1 | 59 | 53 | 68 | 73 | 29*
COc1ccc(C)cc1NC(=O)CC(O)(C(F)(F)F)C(F)(F)F | 90 | 96 | 97 | 87 | 74
COCCNC(=O)/C(=C/c1ccccc1Cl)c1ccccc1 | 89 | 84 | / | / | /
O=C(Nc1nnc(-c2cccs2)o1)c1cccc(Oc2ccccc2)c1 | 10 | 19 | 88 | 61 | 39*
CCOc1ccc(CN(C(=O)c2oc3cc(C)ccc3c2C)C2CCS(=O)(=O)C2)cc1 (stereo not drawn) | 16 | 16 | 86 | 50 | 11*
COc1ccc(/C=C2\CCCC3C2=NN(C(=O)c2scnc2C)C3c2ccc(OC)c(OC)c2)cc1OC (stereo not drawn) | 45 | 52 | / | / | /
O=C(Nc1ccc(Cl)cc1C(=O)NCCN1CCOCC1)c1ccc(Cl)cc1Cl | 107 | 91 | 92 | 77 | 38*
COc1cccc(-c2ccc(C#N)c(OC(=O)c3ccc(Cl)cc3)n2)c1 | 108 | 86 | 99 | 88 | 8.9*
O=C(Cc1n[nH]c(=O)c2ccccc12)OCC(=O)c1ccc2c(c1)OCCO2 | 15 | 16 | 65 | 44 | 24*
COc1ccc(Cl)cc1NC(=O)c1cccc(NC(=O)CCC(=O)O)c1 | 102 | 82 | / | / | /
Cc1ccc(NC2=C/C(=N/S(=O)(=O)c3cccs3)c3ccccc3C2=O)cc1C | 88 | 85 | / | / | /
COC(=O)[C@H](CCSC)NC(=O)NCc1ccc(S(N)(=O)=O)cc1 | 104 | 105 | 99 | 90 | 1.9*
N#C/C(=C\c1ccc(Sc2nc3ccccc3[nH]2)o1)c1ccccc1 | 68 | 61 | 88 | 53 | 33*
CCOC(=O)n1c(=O)oc2ccc(Cl)cc21 | 94 | 103 | 95 | 68 | 38*
COc1ccccc1N1CCN(C(=O)c2ccc(Cl)c(S(=O)(=O)NCc3ccco3)c2)CC1 | 29 | 28 | 68 | 55 | 23*
CC(=O)Nc1c(C)ccc(CNC(=O)COc2cc(C)ccc2C)c1C | 107 | 94 | / | / | /
COc1ccc(C(=O)NC2(C(F)(F)F)C(=O)Nc3c2c(=O)[nH]c(=O)n3CCc2ccc(OC)c(OC)c2)cc1 (stereo not drawn) | 110 | 103 | 101 | 102 | 108
Cn1nnnc1Sc1ncnc2scc(-c3ccc(F)cc3)c12 | 3.7* | 5.5* | / | / | /
O=c1oc2c(O)c(O)cc3c(=O)oc4c(O)c(O)cc1c4c23 | 61 | 60 | 99 | 69 | 16*
Cc1ccc(Cn2c(=N)n(CC(=O)c3ccc([N+](=O)[O-])cc3)c3ccccc32)cc1 | 0.9* | 0.9* | / | / | /

Screens as filed in PubChem BioAssay.
